PMC6463388 (Biochemical Journal, 2019)

T1: AtGCL (WT γ-glutamylcysteine ligase) (Arabidopsis thaliana, UniProt P46309)
T1 sequence (P46309 74-522): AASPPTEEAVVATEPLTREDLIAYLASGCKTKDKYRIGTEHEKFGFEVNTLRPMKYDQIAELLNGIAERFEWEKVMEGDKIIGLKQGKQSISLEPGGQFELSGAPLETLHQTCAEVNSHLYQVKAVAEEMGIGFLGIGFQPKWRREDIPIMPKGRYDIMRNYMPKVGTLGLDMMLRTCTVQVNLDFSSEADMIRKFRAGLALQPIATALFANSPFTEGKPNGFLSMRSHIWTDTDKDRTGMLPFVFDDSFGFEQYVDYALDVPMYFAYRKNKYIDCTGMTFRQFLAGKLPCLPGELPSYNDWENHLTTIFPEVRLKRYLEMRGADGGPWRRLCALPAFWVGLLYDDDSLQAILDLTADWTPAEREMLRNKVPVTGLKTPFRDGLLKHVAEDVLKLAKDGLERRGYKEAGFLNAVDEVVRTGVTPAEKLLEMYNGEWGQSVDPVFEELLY

B1: AtGCL (WT γ-glutamylcysteine ligase) (Arabidopsis thaliana) (protein)
chain: AASPPTEEAVVATEPLTREDLIAYLASGCKTKDKYRIGTEHEKFGFEVNTLRPMKYDQIAELLNGIAERFEWEKVMEGDKIIGLKQGKQSISLEPGGQFELSGAPLETLHQTCAEVNSHLYQVKAVAEEMGIGFLGIGFQPKWRREDIPIMPKGRYDIMRNYMPKVGTLGLDMMLRTCTVQVNLDFSSEADMIRKFRAGLALQPIATALFANSPFTEGKPNGFLSMRSHIWTDTDKDRTGMLPFVFDDSFGFEQYVDYALDVPMYFAYRKNKYIDCTGMTFRQFLAGKLPCLPGELPSYNDWENHLTTIFPEVRLKRYLEMRGADGGPWRRLCALPAFWVGLLYDDDSLQAILDLTADWTPAEREMLRNKVPVTGLKTPFRDGLLKHVAEDVLKLAKDGLERRGYKEAGFLNAVDEVVRTGVTPAEKLLEMYNGEWGQSVDPVFEELLY

Tests used:
[1] = target: T1, AtGCL (WT γ-glutamylcysteine ligase); assay: inhibition of GCL activity; assay type: biochemical; conditions: read-out: GSH
How it was run: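 Recombinant His-tagged AtGCL from E. coli Rosetta-gami DE3, purified by Ni²⁺ affinity, cleaved with TEV protease, then passed through a second Ni²⁺ step. Pyruvate kinase/lactate dehydrogenase-coupled assay at pH 7.0 (100 mM MOPSO, 150 mM NaCl, 20 mM MgCl₂). […] Reaction started with 50 µg enzyme; A340 monitored.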

[2] = substrate: N[C@@H](CS)C(=O)O; assay: purified protein; assay type: biochemical, Arabidopsis thaliana; conditions: 20 mM ATP, 80 mM glutamate, 20 mM MgCl2, pH 7.0, oxidized homo-dimer
[3] = substrate: N[C@@H](CCC(=O)O)C(=O)O; assay: purified protein; assay type: biochemical, Arabidopsis thaliana; conditions: 20 mM cysteine, 20 mM ATP, 20 mM MgCl2, pH 7.0, oxidized homo-dimer

Row | Molecule | activity at 2000 µM [1] [%] | Km [2] [mM] | Km [3] [mM]
1 | N[C@@H](CCC(=O)N[C@@H](CS)C(=O)NCC(=O)O)C(=O)O [GSH] | 49 ± 4 | – | –
2 | B1 | – | 0.34 ± 0.12 | 6.64 ± 1.02
